Key:
Format in all cases: cell-based
Conditions in all cases: Cricetulus griseus
V79-379A [1] = assay: Cytofluorimetric analysis of V79 379A chinese hamster cells incubated under hypoxic conditions with the compound (10e-4 M)
Summary of the method: (§1)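 V79 379A Chinese hamster cells grown as exponential suspension cultures in Eagle's MEM (Earle's salts, suspension-modified) with 7.5% foetal calf serum. Cells incubated with drug at 37 °C under oxic (air + 5% CO2) or hypoxic (nitrogen + 5% CO2) gassing. Flow cytometry used 365 nm laser excitation at 100-200 mW. Emission collected >390 nm, or >410 nm for some compounds. Data gated on forward scatter and fluorescence to exclude debris. Mean fluorescence in arbitrary units, normalized for PMT gain and laser power.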

V79-379A [2] = assay: Cytofluorimetric analysis of V79 379A chinese hamster cells incubated under oxic conditions with the compound (10e-4 M); summary of the method: as §1
V79-379A [3] = assay: Maximum accumulation of fluorescent metabolites in V79 379A chinese hamster cells after incubation with the compound (10e-4) at tmax; summary of the method: as §1

Compound | Fluorescence (V79-379A [1]) [AU] | Fluorescence (V79-379A [2]) [AU] | Tmax (V79-379A [3]) [h]
O=c1c(NCC(O)Cn2ccnc2[N+](=O)[O-])cnc2ccccn12 (centres undefined) | 1750 | 603 | 6
Cc1c(C)n2c(CN(C)CC(O)Cn3ccnc3[N+](=O)[O-])c(C)c(=O)n2c1=O (centres undefined) | 55 | 43 | 15
CCOC(=O)c1c(C)c(CN(C)CCCn2ccnc2[N+](=O)[O-])c2ccccn12 | 765 | 258 | 6
O=[N+]([O-])c1nccn1CC(O)CNc1ccc(-c2cn3ccccc3n2)cc1 (centres undefined) | 1570 | 417 | 6
O=[N+]([O-])c1nccn1CC(O)CNc1ccc(-c2cc3ccccn3c2)cc1 (centres undefined) | 169 | 107 | 6
N#Cc1c(C(=O)NCCN(CCO)CC(O)Cn2ccnc2[N+](=O)[O-])cn2ccccc12 (centres undefined) | 81 | 27 | 6
CCOC(=O)c1c(C(=O)NCCN(CCO)CC(O)Cn2ccnc2[N+](=O)[O-])cn2ccccc12 (centres undefined) | 1140 | 66 | 6
Cc1c(C)n2c(CNCC(O)Cn3ccnc3[N+](=O)[O-])c(C)c(=O)n2c1=O (centres undefined) | 89 | 33 | 15
